Measured values reported in ChEMBL document CHEMBL3124902, “Homoisoflavonoids as potential imaging agents for β-amyloid plaques in Alzheimer's disease” (Eur J Med Chem, 2014).
Calls of active or inactive are those of the source. The calls are words filed in the database; no cut-off is given here.

How the values were obtained:
[1] = target: T1, Amyloid-beta precursor protein (Homo sapiens, UniProt P05067); test: Displacement of [125I]IMPY from amyloid beta (1 to 40) (unknown origin) after 2 hrs by gamma counting analysis
T1 sequence (P05067 whole entry): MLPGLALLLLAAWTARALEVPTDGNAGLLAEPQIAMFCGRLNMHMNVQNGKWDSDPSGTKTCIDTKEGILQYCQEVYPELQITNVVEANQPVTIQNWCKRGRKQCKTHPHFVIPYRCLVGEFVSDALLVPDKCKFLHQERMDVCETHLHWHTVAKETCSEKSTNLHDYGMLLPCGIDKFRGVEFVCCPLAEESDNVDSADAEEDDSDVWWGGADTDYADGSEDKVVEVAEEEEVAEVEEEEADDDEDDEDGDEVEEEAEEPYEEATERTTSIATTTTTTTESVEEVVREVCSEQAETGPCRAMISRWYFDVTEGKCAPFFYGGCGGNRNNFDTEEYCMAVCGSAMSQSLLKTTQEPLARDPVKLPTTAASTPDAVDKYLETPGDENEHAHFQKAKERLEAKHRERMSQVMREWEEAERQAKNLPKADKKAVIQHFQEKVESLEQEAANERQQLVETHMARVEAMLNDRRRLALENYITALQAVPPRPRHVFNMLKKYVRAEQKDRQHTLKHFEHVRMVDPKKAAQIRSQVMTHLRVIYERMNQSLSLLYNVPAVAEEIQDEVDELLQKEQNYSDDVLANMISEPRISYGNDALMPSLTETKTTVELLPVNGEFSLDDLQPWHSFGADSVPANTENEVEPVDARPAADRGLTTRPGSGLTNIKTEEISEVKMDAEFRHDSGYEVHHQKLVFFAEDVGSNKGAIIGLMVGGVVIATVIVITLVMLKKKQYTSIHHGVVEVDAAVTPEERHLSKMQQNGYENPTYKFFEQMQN
Summary of the method: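 Incubation was 2 h at 37 °C. Bound and free fractions were separated by filtration through GF/B filters, followed by ice-cold PBS washes and counting. IC50 came from displacement curves of three independent experiments, done in duplicate. Ki was obtained by Cheng-Prusoff.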

[2] = target: Microtubule-associated protein tau (Homo sapiens) (UniProt P10636); test: Binding affinity to hyperphosphorylated tau protein-containing neurofibrillary tangles of Alzheimer's disease patient at 50 uM after 20 mins by thioflavin-S staining-based fluorescence microscopic analysis
Microtubule-associated protein tau (Homo sapiens), sequence (P10636 whole entry): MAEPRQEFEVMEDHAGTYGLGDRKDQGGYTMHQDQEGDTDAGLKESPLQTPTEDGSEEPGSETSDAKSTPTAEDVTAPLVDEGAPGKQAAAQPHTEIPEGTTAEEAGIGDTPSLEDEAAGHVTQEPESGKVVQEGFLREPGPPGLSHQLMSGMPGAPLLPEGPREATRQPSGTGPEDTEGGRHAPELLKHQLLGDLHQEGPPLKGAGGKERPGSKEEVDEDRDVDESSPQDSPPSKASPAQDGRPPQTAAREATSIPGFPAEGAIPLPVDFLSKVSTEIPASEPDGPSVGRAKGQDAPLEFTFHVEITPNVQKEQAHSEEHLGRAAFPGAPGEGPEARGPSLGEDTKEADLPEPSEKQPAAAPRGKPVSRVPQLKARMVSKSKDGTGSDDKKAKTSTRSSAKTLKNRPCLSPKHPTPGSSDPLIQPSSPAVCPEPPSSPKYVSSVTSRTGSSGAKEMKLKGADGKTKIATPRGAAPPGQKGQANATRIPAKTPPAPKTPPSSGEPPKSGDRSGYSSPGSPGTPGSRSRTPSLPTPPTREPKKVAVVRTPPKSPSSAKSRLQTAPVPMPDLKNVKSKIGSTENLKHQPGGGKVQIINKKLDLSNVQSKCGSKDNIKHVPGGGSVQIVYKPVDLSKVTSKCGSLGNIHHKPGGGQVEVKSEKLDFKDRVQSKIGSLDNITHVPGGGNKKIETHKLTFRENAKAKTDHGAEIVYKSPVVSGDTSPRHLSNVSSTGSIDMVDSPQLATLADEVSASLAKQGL
Summary of the method: (§1)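 Paraffin sections of postmortem AD brain were dewaxed in xylene, passed through graded ethanol, then rinsed in water and 0.01 M PBS at pH 7.4. Sections were immersed in cold ligand (50 in 30% EtOH/0.1 M PBS) for 20 min and differentiated in 50% EtOH for 10 min. Adjacent sections were stained with ThS (1%, 5 min) and differentiated in 70% EtOH. Sections were then PBS-washed, mounted in 80% glycerin and imaged by fluorescence microscopy.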

[3] = target: T1, Amyloid-beta precursor protein; test: Binding affinity to beta amyloid-containing senile plaques of Alzheimer's disease patient at 50 uM after 20 mins by thioflavin-S staining-based fluorescence microscopic analysis; summary of the method: as §1
Lung [4] = test: Biodistribution in ICR mouse lung at 2 uCi, iv measured at 2 hrs by gamma counting analysis; type: ADME, organism-based; settings: in vivo
Summary of the method: (§2)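 The radioiodinated ligand was given intravenously to normal ICR mice, n=5 per time point. Mice were euthanized at 2, 10, 30, 60 and 120 min, and organs were removed and weighed. Radioactivity was gamma counted. %ID/g was calculated as counts per gram of tissue divided by counts of 1% of the injected dose, taken from a 100-fold diluted aliquot.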

Liver [5] = test: Biodistribution in ICR mouse liver at 2 uCi, iv measured at 30 mins by gamma counting analysis; type: ADME, organism-based; settings: in vivo, 0.5 h; summary of the method: as §2
Brain [6] = test: Biodistribution in ICR mouse brain at 2 uCi, iv measured at 2 hrs by gamma counting analysis; type: ADME, organism-based; settings: in vivo; summary of the method: as §2
Kidney [7] = test: Biodistribution in ICR mouse kidney at 2 uCi, iv measured at 10 mins by gamma counting analysis; type: ADME, organism-based; settings: in vivo; summary of the method: as §2
Brain [8] = test: Biodistribution in ICR mouse brain at 2 uCi, iv measured at 2 mins by gamma counting analysis; type: ADME, organism-based; settings: in vivo; summary of the method: as §2
Blood [9] = test: Biodistribution in ICR mouse blood at 2 uCi, iv measured at 2 mins by gamma counting analysis; type: ADME, organism-based; settings: in vivo; summary of the method: as §2
Spleen [10] = test: Biodistribution in ICR mouse spleen at 2 uCi, iv measured at 30 mins by gamma counting analysis; type: ADME, organism-based; settings: in vivo, 0.5 h; summary of the method: as §2
Heart [11] = test: Biodistribution in ICR mouse heart at 2 uCi, iv measured at 2 hrs by gamma counting analysis; type: ADME, organism-based; settings: in vivo; summary of the method: as §2
Brain [12] = test: Biodistribution in ICR mouse brain at 2 uCi, iv measured at 1 hr by gamma counting analysis; type: ADME, organism-based; settings: in vivo; summary of the method: as §2
Blood [13] = test: Biodistribution in ICR mouse blood at 2 uCi, iv measured at 2 hrs by gamma counting analysis; type: ADME, organism-based; settings: in vivo; summary of the method: as §2
Kidney [14] = test: Biodistribution in ICR mouse kidney at 2 uCi, iv measured at 30 mins by gamma counting analysis; type: ADME, organism-based; settings: in vivo, 0.5 h; summary of the method: as §2
Liver [15] = test: Biodistribution in ICR mouse liver at 2 uCi, iv measured at 2 mins by gamma counting analysis; type: ADME, organism-based; settings: in vivo; summary of the method: as §2
Spleen [16] = test: Biodistribution in ICR mouse spleen at 2 uCi, iv measured at 2 mins by gamma counting analysis; type: ADME, organism-based; settings: in vivo; summary of the method: as §2
Blood [17] = test: Biodistribution in ICR mouse blood at 2 uCi, iv measured at 1 hr by gamma counting analysis; type: ADME, organism-based; settings: in vivo; summary of the method: as §2
Heart [18] = test: Biodistribution in ICR mouse heart at 2 uCi, iv measured at 2 mins by gamma counting analysis; type: ADME, organism-based; settings: in vivo; summary of the method: as §2
Lung [19] = test: Biodistribution in ICR mouse lung at 2 uCi, iv measured at 10 mins by gamma counting analysis; type: ADME, organism-based; settings: in vivo; summary of the method: as §2
Heart [20] = test: Biodistribution in ICR mouse heart at 2 uCi, iv measured at 30 mins by gamma counting analysis; type: ADME, organism-based; settings: in vivo, 0.5 h; summary of the method: as §2
Liver [21] = test: Biodistribution in ICR mouse liver at 2 uCi, iv measured at 2 hrs by gamma counting analysis; type: ADME, organism-based; settings: in vivo; summary of the method: as §2
Heart [22] = test: Biodistribution in ICR mouse heart at 2 uCi, iv measured at 1 hr by gamma counting analysis; type: ADME, organism-based; settings: in vivo; summary of the method: as §2
Spleen [23] = test: Biodistribution in ICR mouse spleen at 2 uCi, iv measured at 10 mins by gamma counting analysis; type: ADME, organism-based; settings: in vivo; summary of the method: as §2
Brain [24] = test: Biodistribution in ICR mouse brain at 2 uCi, iv measured at 10 mins by gamma counting analysis; type: ADME, organism-based; settings: in vivo; summary of the method: as §2
Liver [25] = test: Biodistribution in ICR mouse liver at 2 uCi, iv measured at 1 hr by gamma counting analysis; type: ADME, organism-based; settings: in vivo; summary of the method: as §2
Kidney [26] = test: Biodistribution in ICR mouse kidney at 2 uCi, iv measured at 2 mins by gamma counting analysis; type: ADME, organism-based; settings: in vivo; summary of the method: as §2
Lung [27] = test: Biodistribution in ICR mouse lung at 2 uCi, iv measured at 30 mins by gamma counting analysis; type: ADME, organism-based; settings: in vivo, 0.5 h; summary of the method: as §2
Brain [28] = test: Ratio of drug level in ICR mouse brain measured at 60 mins to drug level in ICR mouse brain measured at 2 mins; type: ADME; settings: in vivo
Summary of the method: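 Brain uptake (%ID/g) at 60 min was divided by uptake at 2 min after intravenous injection into normal ICR mice, n=5 per time point. Brain radioactivity was gamma counted and normalised to a 1% injected-dose standard.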

Kidney [29] = test: Biodistribution in ICR mouse kidney at 2 uCi, iv measured at 2 hrs by gamma counting analysis; type: ADME, organism-based; settings: in vivo; summary of the method: as §2
Spleen [30] = test: Biodistribution in ICR mouse spleen at 2 uCi, iv measured at 1 hr by gamma counting analysis; type: ADME, organism-based; settings: in vivo; summary of the method: as §2
Blood [31] = test: Biodistribution in ICR mouse blood at 2 uCi, iv measured at 30 mins by gamma counting analysis; type: ADME, organism-based; settings: in vivo, 0.5 h; summary of the method: as §2
Lung [32] = test: Biodistribution in ICR mouse lung at 2 uCi, iv measured at 2 mins by gamma counting analysis; type: ADME, organism-based; settings: in vivo; summary of the method: as §2
Lung [33] = test: Biodistribution in ICR mouse lung at 2 uCi, iv measured at 1 hr by gamma counting analysis; type: ADME, organism-based; settings: in vivo; summary of the method: as §2
Kidney [34] = test: Biodistribution in ICR mouse kidney at 2 uCi, iv measured at 1 hr by gamma counting analysis; type: ADME, organism-based; settings: in vivo; summary of the method: as §2
Blood [35] = test: Biodistribution in ICR mouse blood at 2 uCi, iv measured at 10 mins by gamma counting analysis; type: ADME, organism-based; settings: in vivo; summary of the method: as §2
Spleen [36] = test: Biodistribution in ICR mouse spleen at 2 uCi, iv measured at 2 hrs by gamma counting analysis; type: ADME, organism-based; settings: in vivo; summary of the method: as §2
Heart [37] = test: Biodistribution in ICR mouse heart at 2 uCi, iv measured at 10 mins by gamma counting analysis; type: ADME, organism-based; settings: in vivo; summary of the method: as §2
Brain [38] = test: Biodistribution in ICR mouse brain at 2 uCi, iv measured at 30 mins by gamma counting analysis; type: ADME, organism-based; settings: in vivo, 0.5 h; summary of the method: as §2
Liver [39] = test: Biodistribution in ICR mouse liver at 2 uCi, iv measured at 10 mins by gamma counting analysis; type: ADME, organism-based; settings: in vivo; summary of the method: as §2

With `COc1cccc(/C=C2\COc3ccc(Br)cc3C2=O)c1` the Ki [1] was 73.5 nM.
With `CN(C)c1ccc(/C=C2\COc3ccc(Br)cc3C2=O)cc1` the Ki [1] was 9.1 nM, the Activity [2] was “inactive” and the Activity [3] was “Active”.
`CN(C)c1ccc(/C=C2\COc3ccc([125I])cc3C2=O)cc1` was tested, and the Drug uptake (Lung [4]) was 0.73 % ID/g, the Drug uptake (Liver [5]) was 2.07 % ID/g and the Drug uptake (Brain [6]) was 0.1 % ID/g. For the same compound, the Drug uptake (Kidney [7]) was 10.88 % ID/g, the Drug uptake (Brain [8]) was 2.61 % ID/g and the Drug uptake (Blood [9]) was 8.35 % ID/g. The Drug uptake (Spleen [10]) was 0.7 % ID/g, the Drug uptake (Heart [11]) was 0.36 % ID/g and the Drug uptake (Brain [12]) was 0.18 % ID/g. The Drug uptake (Blood [13]) was 1.05 % ID/g, the Drug uptake (Kidney [14]) was 3.36 % ID/g and the Drug uptake (Liver [15]) was 13.57 % ID/g. For the same compound, the Drug uptake (Spleen [16]) was 2.54 % ID/g, the Drug uptake (Blood [17]) was 1.22 % ID/g and the Drug uptake (Heart [18]) was 4.46 % ID/g. The Drug uptake (Lung [19]) was 4.87 % ID/g, the Drug uptake (Heart [20]) was 0.87 % ID/g and the Drug uptake (Liver [21]) was 1.05 % ID/g. It also gave a Drug uptake (Heart [22]) of 0.49 % ID/g, a Drug uptake (Spleen [23]) of 1.27 % ID/g and a Drug uptake (Brain [24]) of 0.83 % ID/g. For the same compound, the Drug uptake (Liver [25]) was 1.23 % ID/g, the Drug uptake (Kidney [26]) was 17.89 % ID/g and the Drug uptake (Lung [27]) was 2.29 % ID/g. It also gave a Ratio (Brain [28]) of 6.9%, a Drug uptake (Kidney [29]) of 1 % ID/g and a Drug uptake (Spleen [30]) of 0.4 % ID/g. It also gave a Drug uptake (Blood [31]) of 2.38 % ID/g, a Drug uptake (Lung [32]) of 9.33 % ID/g and a Drug uptake (Lung [33]) of 0.99 % ID/g. It also gave a Drug uptake (Kidney [34]) of 1.42 % ID/g, a Drug uptake (Blood [35]) of 3.87 % ID/g and a Drug uptake (Spleen [36]) of 0.35 % ID/g. It also gave a Drug uptake (Heart [37]) of 1.87 % ID/g, a Drug uptake (Brain [38]) of 0.32 % ID/g and a Drug uptake (Liver [39]) of 4.71 % ID/g.
`O=C1/C(=C/c2ccc([N+](=O)[O-])cc2)COc2ccc(Br)cc21` was tested, and the Ki [1] was 108 nM.
`CN(C)c1ccc(/C=C2\COc3ccc(Br)cc3C2=O)cc1Br` gave a Ki [1] of 25.5 nM.
`O=C1/C(=C/c2ccc(O)cc2)COc2ccc(Br)cc21` gave a Ki [1] of 103 nM.
Compound `COc1ccc(/C=C2\COc3ccc(Br)cc3C2=O)cc1OC` has a Ki [1] of 54.2 nM.
In the case of `O=C1/C(=C/c2ccccc2)COc2ccc(Br)cc21`, the Ki [1] is reported as 104 nM.
Compound `COc1ccc(/C=C2\COc3ccc(Br)cc3C2=O)cc1` has a Ki [1] of 9.98 nM.
Compound `COc1cc(/C=C2\COc3ccc(Br)cc3C2=O)ccc1O` has a Ki [1] of 432 nM.
Compound `COc1cc(/C=C2\COc3ccc(Br)cc3C2=O)cc(OC)c1` has a Ki [1] of 39.2 nM.
Work on `O=C1/C(=C/c2ccc(Br)cc2)COc2ccc(Br)cc21` yielded a Ki [1] of 144 nM.
`Nc1ccc(/C=C2\COc3ccc(Br)cc3C2=O)cc1` gave a Ki [1] of 63.6 nM.
